H9c2 TAG inh: triacylglycerol accumulation inhibition; H9c2 cells, Nile Red lipid (TAG) fluorescence; cells loaded with 200 µM oleic acid; actives 0.66% (n = 230,000); inhibition, % at 12.5 µM;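 active = pattern-corrected inhibition of lipid staining of at least 50% with the nuclear-stain viability signal not falling by more than 50%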;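 also: 0% = DMSO wells and 100% = triacsin C control wells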
SR-BI DiI inh: inhibitors of mouse SR-BI mediated HDL lipid uptake; AID 488896; ldlA[mSR-BI] CHO cells, DiI-HDL uptake fluorescence, 3 h; inhibition, % at 12.5 µM; actives 0.96% (n = 320,000);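 active = mean replicate inhibition of at least 70% and a set share of replicates each scoring 70 or more; inconclusive = meets just one of the two criteria; inactive = fails both criteria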;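 also: 0% = median of neutral control wells and 100% = median of positive control wells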
Target sequence (Q61009 whole entry, looked up): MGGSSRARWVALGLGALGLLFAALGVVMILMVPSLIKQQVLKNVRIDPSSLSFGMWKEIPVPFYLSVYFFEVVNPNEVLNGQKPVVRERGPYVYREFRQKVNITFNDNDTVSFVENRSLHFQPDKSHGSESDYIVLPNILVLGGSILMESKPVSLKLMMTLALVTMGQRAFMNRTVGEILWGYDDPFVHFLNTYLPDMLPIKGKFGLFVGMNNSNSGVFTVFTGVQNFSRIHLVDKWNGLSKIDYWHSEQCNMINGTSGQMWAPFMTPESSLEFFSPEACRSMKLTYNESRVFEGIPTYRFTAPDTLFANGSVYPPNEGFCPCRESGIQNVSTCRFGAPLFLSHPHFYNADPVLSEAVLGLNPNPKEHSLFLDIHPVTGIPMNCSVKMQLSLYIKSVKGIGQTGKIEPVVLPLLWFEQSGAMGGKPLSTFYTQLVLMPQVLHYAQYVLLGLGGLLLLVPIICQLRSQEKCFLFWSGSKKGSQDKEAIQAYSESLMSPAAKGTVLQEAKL
SR-BI uptake up: enhances SR-BI lipid uptake from DiI-HDL | activation, % at 12.5 µM | actives 0.096% (n = 320,000) | CHO ldlA[mSR-BI] cells, DiI-HDL uptake fluorescence, 3 h; 100 = double the neutral-control signal;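 active = mean replicate activation of at least 60% and every replicate at or above 60%; inconclusive = mean or all-replicate condition met, but not both; inactive = mean below 60% and not all replicates reaching 60%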;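 also: 0% = median plate neutral-control signal and 100% = twice that signal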
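System: LDL receptor-deficient CHO ldlA cells overexpressing murine SR-BI | Timing: 3 h uptake period with compound, 37 °C | Medium: HEPES-buffered (25 mM, pH 7.4) F12 plus 0.5% BSA | Dosing: Single-point compound dose | Signal: Bottom-read fluorescence, 550/595 nm | Read-out: Retained DiI signal reflecting DiI-HDL uptake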
SMARCA2 act: increases SMARCA2 function in MMTV reporter cells; MG213 cells, MMTV-luciferase reporter, dexamethasone, overnight; activation, % at 9.1 µM; actives 1% (n = 370,000); AID 652017; in the data active = activation above about 7.8%;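 also: 0% = vehicle wells and 100% = reference activator wells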
Vif inh: inhibitors of HIV Vif; HEK293T cells, Vif self-association by quenched fluorescence, imaging, 24 h; inhibition, % at 7.49 µM; actives 0.35% (n = 340,000); AID 602346; in the data active = inhibition above about 50%, passing the limit was not always enough; inconclusive = no clear call, values can overlap the other calls; inactive = below about 31%
* = called active by the depositor; ? = inconclusive; . = not tested or not shown. Hits are enriched below; roughly 2.5% of the tested compounds scored in any of these assays.

SMILES	H9c2 TAG inh	SR-BI DiI inh	SR-BI uptake up	SMARCA2 act	Vif inh
CC(=O)c1ccc(NC(=O)CN2C(=O)/C(=C/C=C/c3ccccc3)SC2=S)cc1	.	71.7*	-71.7	-0.2	-1.1
N#Cc1ccc(Cn2ccc3ccc(-c4ccc5ccn(C(=O)C6CCC6)c5c4)cc32)cc1	.	.	.	-4.6	.
COc1ccccc1Oc1coc2cc(OCC(N)=O)ccc2c1=O	.	-22.0	22.0	0.5	59.5*
COc1ccccc1NC(=O)c1sc2nc(N3CCOCC3)c3c(c2c1N)CCCC3	.	84.4*	.	-2.5	2.5
O=C1[C@@H]2Cc3c([nH]c4ccccc34)C(c3ccccc3)N2C(=O)CN1CCO (stereo partly specified)	.	27.7	-27.7	0.3	-3.8
Cc1cccc(/C=N/NC(=O)c2ccc(NC(=O)c3ccc(Cl)cc3)cc2)n1	.	76.8*	-76.8	-0.8	0.4
O=C(CSc1nnc(-c2ccccc2O)n1Cc1ccccc1)NNC(=O)c1ccccc1O	8.4	87.7*	-87.7	0.0	2.9
Nc1ccn([C@@H]2O[C@H](C(=O)N[C@H](Cc3ccccc3)C(=O)N3CCN(C(=O)N4CCOCC4)CC3)[C@@H](O)[C@H]2O)c(=O)n1	.	.	.	-2.4	.
C#CCOCCOCCOCCNc1nc(N2CCN(C(=O)CCCCCCCCCCNC(=O)[C@@H](CCC(=O)O)n3cc(CCCCCN)nn3)CC2)nc(N2CCN(C(=O)CCCCCCCCCCNC(=O)[C@H]([C@@H](C)CC)n3cc(CCCCCN)nn3)CC2)n1	-20.5	-8.9	8.9	.	0.5
COc1cccc(C(C(=O)NC2CCCC2)N(C(=O)c2ccco2)c2ccc(C(C)=O)cc2)c1OC (stereo unspecified)	.	-234.4	234.4*	-1.4	-6.2
C=CCN=C1NC(CCc2ccccc2)C(C(=O)OC)=C(C)N1Cc1cccc(C(F)(F)F)c1 (stereo unspecified)	.	.	.	-4.2	.
COc1cc2sc(-c3ccc(S(C)(=O)=O)cc3)c(-c3ccc4c(c3)OCO4)c2cc1OC	15.8	82.7*	-82.7	-0.4	-2.0
Cc1ccc(NC(=O)N2CCC(c3nc4ccc(Cl)cc4[nH]3)CC2)cc1F	.	.	.	-4.4	.
COc1ccc(C(=O)N2CCN(c3ccc([N+](=O)[O-])c(-n4nc(C)cc4C)c3)CC2)cc1	.	-7.6	7.6	11.6*	-10.7
Cc1cc(C)c(S(=O)(=O)N2C[C@H]3CON(C)[C@H]3C[C@H]2c2ccc(-n3ccnc3)cc2)c(C)c1	.	.	.	-0.9	.
Cc1ccc(N(C(=O)CNC(=O)c2ccco2)C(C(=O)NCC2CCCO2)c2ccccc2)cc1C (stereo unspecified)	.	.	.	-2.1	52.8*
O=C(Nc1ccc(-c2csc(Nc3ccc(Cl)cc3)n2)cc1)c1ccccc1	-3.7	92.8*	-92.8	1.4	7.8
O=C(/C=C/c1ccc(F)cc1)Nc1cccc(S(=O)(=O)N2CCOCC2)c1	-7.3	74.4*	-74.4	-2.2	6.5
COC(=O)C1=NNC(C(=O)c2ccco2)C1c1ccc(OC)cc1 (stereo unspecified)	-9.6	-3.0	3.0	-1.3	52.5*
COc1ccc(/C=C/C(=O)NC(=S)NNC(=O)c2cccs2)cc1	5.4	-10.2	10.2	1.4	66.9*
CCOC(=O)c1sc(-c2ccc(F)cc2)cc1N	.	14.2	-14.2	7.4	8.8
C[C@@H]1NS(=O)(=O)c2c(F)cccc2O[C@@H]1c1ccccc1	.	.	.	1.3	.
Cc1ccc2nc(-c3ccc(SCC(=O)Nc4nc(C)cs4)nc3)[nH]c2c1	.	15.1	-15.1	7.1	1.9
CCc1ccc(NC(=O)CSc2nc(=O)n(CCCN(C)C)c3c2CCC3)cc1	-6.0	-16.6	16.6	1.3	-0.9
Cc1cc(C)cc(NC(=O)CSc2nc(=O)n3cc(C)ccc3n2)c1	-1.4	33.3	-33.3	4.6	13.7
SMILES	H9c2 TAG inh	SR-BI DiI inh	SR-BI uptake up	SMARCA2 act	Vif inh
CN(C)C=Nc1nonc1-c1ccccc1	-13.9	-63.3	?	-3.0	-5.1
COc1ccc2cc(-c3csc(-c4cccnc4)n3)ccc2c1	.	18.5	-18.5	5.9	15.5
CS(=O)(=O)c1ccc(OCCCN2CCC(C(O)(c3ccccc3)c3ccccc3)CC2)cc1	.	.	.	-3.5	.
COc1cccc(/C=N/Nc2nc(Nc3ccc([N+](=O)[O-])cc3)nc(N3CCCC3)n2)c1O	.	87.4*	-87.4	-2.7	-7.3
COc1ccccc1C(c1c(N)n(C)c(=O)n(C)c1=O)C(C)[N+](=O)[O-] (stereo unspecified)	6.4	.	.	-1.1	2.5
CCOc1cccc(CNc2ccc(O)cc2)c1OCc1ccccc1Cl	11.8	80.9*	-80.9	-2.6	9.1
CCN1CCc2c(sc(NC(=S)NC(=O)c3ccc(Cl)cc3)c2C(N)=O)C1	-3.9	58.0	-58.0	0.7	50.8*
Cc1cc(/C=N\NC(=O)c2cccs2)c(C)n1-c1ccc2ncccc2c1	-11.8	73.3*	-73.3	5.8	-13.8
O=C(COC(=O)C12CC3CC(CC(O)(C3)C1)C2)Nc1ccccc1OC(F)F	-11.2	39.1	-39.1	-0.1	-7.7
COc1cc(OC)cc(C(=O)Nc2nc(CC(=O)NCCc3ccccc3)cs2)c1	-14.9	80.8*	-80.8	-2.0	-0.5
COc1ccc(-n2c(SCC(=O)N3CCCC3)nnc2-c2ccncc2)cc1	.	.	.	2.4	.
COc1ccc2sc(-c3ccc(S(C)(=O)=O)cc3)c(-c3ccc(SC)cc3)c2c1	9.3	53.2	-53.2	0.1	-4.7
Cc1sc(NC(=O)c2ccco2)nc1-c1ccc2c(c1)CC(C)N2C(=O)C1CC1 (stereo unspecified)	.	78.7*	-78.7	.	-3.1
Cc1ccc(C(C)NC(=O)COC(=O)C2=COCCO2)cc1C (stereo unspecified)	-21.9	6.2	-6.2	-1.3	-3.3
CCCCS(=O)(=O)N1CCCc2nc(C)c(C)cc21	.	.	.	-1.9	.
O=C(Nc1ccc(N2CCCCC2)c(Cl)c1)c1ccc(N2CCOCC2)c([N+](=O)[O-])c1	.	87.5*	-87.5	-2.5	4.9
Cc1cc(Nc2ccc(Br)cc2)nc(-c2ccccc2O)n1	11.7	75.1*	-75.1	-1.4	4.0
N#CC1CC(c2ccc([N+](=O)[O-])cc2)=NN1c1ccc([N+](=O)[O-])cc1 (stereo unspecified)	-9.3	57.7	-57.7	-4.6	89.0*
CC(C)(C)NC[C@@H](O)COc1cccc2c1CCCC2=O	-6.9	-1.7	1.7	-2.4	-1.2
COc1ccc(C(=O)Nc2nc(C)c(C)s2)cc1OC	0.5	79.1*	-79.1	5.7	-3.0
Cc1cccc(-c2nnc(SCC(=O)Nc3cccc4ccccc34)n2Cc2ccco2)c1	.	.	.	-3.8	.
CC1=C(C)CC(C(=O)NCc2cccc(Cl)c2)C(C(=O)O)C1 (stereo unspecified)	.	-3.8	3.8	0.7	10.1
CCC(C)n1c(-c2cccs2)nc2nc3ccccc3nc21 (stereo unspecified)	.	-13.3	13.3	0.2	68.4*
Cc1nn(-c2ccccc2)c(Cl)c1/C=N/NC(=O)c1ccn[nH]1	.	7.3	-7.3	7.2	-7.1
COc1ccc(Nc2nc(-c3cccs3)nc3ccccc23)cc1	.	75.4*	-75.4	-1.7	9.2
CC(Sc1nnc(C2CC2)n1C1CC1)C(=O)N(C)C1(C#N)CCCCC1 (stereo unspecified)	-10.0	-1.8	1.8	-1.0	2.7
Cc1cc(Nc2cc(F)c(F)c(F)c2)cc(=O)n1-c1cc(F)c(F)c(F)c1	.	.	.	-2.5	.

Screening results deposited in PubChem BioAssay by several laboratories.
